In ChEMBL document CHEMBL3600341, “Discovery of a series of novel compounds with moderate anti-hepatitis C virus NS3 protease activity in vitro” (Bioorg Med Chem, 2015):

test: Inhibition of HCV NS3/4A protease using RET S1 as substrate preincubated for 10 mins followed by substrate addition measured for 30 mins by FRET analysis; parameters: species or system Hepacivirus hominis
Summary of the method: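 NS3/4A protease activity followed by intramolecular FRET with quenched-fluorogenic substrate Ac-DED(EDANS)EEAbuY[COO]ASK(DABCYL). Buffer 30 mM HEPES pH 7.5, 40% glycerol, 10 mM DTT, 2% DMSO. Ten-dose 4-fold serial dilution of compound in DMSO; 10 min preincubation, substrate added to start. Kinetic read 30 min, ex 335 nm/em 495 nm. IC50 from percent inhibition versus inhibitor concentration.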

Compound	IC50 [µM]
Cc1ccc(S(=O)(=O)NC(=O)[C@H](CC(C)C)NC(=O)[C@@H]2C[C@H](n3cc(-c4ccccc4)nn3)CN2C(=O)[C@H](Cc2ccccc2)NC(=O)C(C)C)cc1	> 100
Cc1ccc(S(=O)(=O)NC(=O)[C@H](CC(C)C)NC(=O)[C@@H]2C[C@H](n3cc(-c4ccccc4)nn3)CN2C(=O)[C@@H](NC(=O)OC(C)(C)C)C(C)(C)C)cc1	> 100
CC(C)(C)OC(=O)N[C@H](C(=O)N1C[C@@H](n2cc(-c3ccccc3)nn2)C[C@H]1C(=O)N[C@H](Cc1ccccc1)C(=O)NS(=O)(=O)C1CC1)C1CCCCC1	72
CC(C)C(=O)N[C@H](C(=O)N1C[C@@H](n2cc(-c3ccccc3)nn2)C[C@H]1C(=O)N[C@H](Cc1ccccc1)C(=O)NS(=O)(=O)C1CC1)C1CCCCC1	> 100
CC(C)C[C@H](NC(=O)OC(C)(C)C)C(=O)N1C[C@@H](n2cc(-c3ccccc3)nn2)C[C@H]1C(=O)N[C@H](Cc1ccccc1)C(=O)NS(=O)(=O)C1CC1	> 100
CC(C)(C)OC(=O)N[C@H](C(=O)N1C[C@@H](n2cc(-c3ccccc3)nn2)C[C@H]1C(=O)N[C@H](Cc1ccccc1)C(=O)NS(=O)(=O)C1CC1)C(C)(C)C	> 100
COc1ccc(C(=O)N[C@H]2C[C@@H](C(=O)N[C@@H](CC(C)C)C(=O)NS(=O)(=O)C3CC3)N(C(=O)[C@@H](NC(=O)OC(C)(C)C)C(C)(C)C)C2)cc1	> 100
CC(C)C[C@H](NC(=O)[C@@H]1C[C@H](NC(=O)c2ccc3ccccc3c2)CN1C(=O)[C@@H](NC(=O)OC(C)(C)C)C(C)(C)C)C(=O)NS(=O)(=O)C1CC1	> 100

The next compounds have a lower IC50 than those just listed; values first:

IC50 [µM]	Compound
1.9	Cc1ccc(S(=O)(=O)NC(=O)[C@H](CC(C)C)NC(=O)[C@@H]2C[C@H](n3cc(-c4ccccc4)nn3)CN2C(=O)[C@@H](NC(=O)c2cccs2)C2CCCCC2)cc1
34	Cc1ccc(S(=O)(=O)NC(=O)[C@H](CC(C)C)NC(=O)[C@@H]2C[C@H](n3cc(-c4ccccc4)nn3)CN2C(=O)[C@@H](NC(=O)c2ccco2)C(C)(C)C)cc1
2.5	Cc1ccc(S(=O)(=O)NC(=O)[C@H](CC(C)C)NC(=O)[C@@H]2C[C@H](n3cc(-c4ccccc4)nn3)CN2C(=O)[C@@H](NC(=O)c2ccccc2)C2CCCCC2)cc1
5.9	Cc1ccc(S(=O)(=O)NC(=O)[C@H](CC(C)C)NC(=O)[C@@H]2C[C@H](n3cc(-c4ccccc4)nn3)CN2C(=O)[C@H](Cc2ccccc2)NC(=O)OC(C)(C)C)cc1
5.6	Cc1ccc(S(=O)(=O)NC(=O)[C@H](CC(C)C)NC(=O)[C@@H]2C[C@H](n3cc(-c4ccccc4)nn3)CN2C(=O)[C@H](Cc2c[nH]c3ccccc23)NC(=O)OC(C)(C)C)cc1
4.5	O=C(N[C@H](C(=O)N1C[C@@H](n2cc(-c3ccccc3)nn2)C[C@H]1C(=O)N[C@H](Cc1ccccc1)C(=O)NS(=O)(=O)C1CC1)C1CCCCC1)OCc1ccccc1
7.4	O=C(N[C@H](C(=O)N1C[C@@H](n2cc(-c3ccccc3)nn2)C[C@H]1C(=O)N[C@H](Cc1ccccc1)C(=O)NS(=O)(=O)C1CC1)C1CCCCC1)c1ccccc1
7.1	CC(C)(C)OC(=O)N[C@@H](Cc1ccccc1)C(=O)N1C[C@@H](n2cc(-c3ccccc3)nn2)C[C@H]1C(=O)N[C@H](Cc1ccccc1)C(=O)NS(=O)(=O)C1CC1
2.1	Cc1cccc(Nc2ccccc2C(=O)N[C@H]2C[C@@H](C(=O)N[C@@H](CC(C)C)C(=O)NS(=O)(=O)C3CC3)N(C(=O)[C@@H](NC(=O)OC(C)(C)C)C(C)(C)C)C2)c1C
0.45	CCC[C@H](NC(=O)[C@@H]1[C@H]2CCC[C@H]2CN1C(=O)[C@@H](NC(=O)[C@@H](NC(=O)c1cnccn1)C1CCCCC1)C(C)(C)C)C(=O)C(=O)NC1CC1 [TELAPREVIR]
